# The list is not random: actives were taken first. Their share in the collection is about 2.1%.
# LMPTP block – blocks human LMPTP phosphatase; hit rate 0.22% among 360,000; inhibition, % at 20 µM; P24666; recombinant LMPTP-A, OMFP fluorogenic substrate, fluorescence intensity;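 active means compounds that cut the enzyme signal by at least half of the control window in the single-dose screen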
# Target sequence (P24666 whole entry, looked up): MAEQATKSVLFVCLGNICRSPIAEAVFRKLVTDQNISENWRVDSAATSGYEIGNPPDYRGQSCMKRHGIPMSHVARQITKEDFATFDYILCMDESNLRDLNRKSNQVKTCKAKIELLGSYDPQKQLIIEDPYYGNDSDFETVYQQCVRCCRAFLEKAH
#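 Test system: LMPTP-A, protein tyrosine phosphatase of low molecular weight; Input: 0.625 nM enzyme; Incubation: 50 min dark incubation at room temperature; Signal: endpoint fluorescence intensity from OMFP dephosphorylation; Read-out basis: % inhibition versus control wells.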
# GRK2 aptamer HTS – inhibitors of human GRK2 displacing RNA aptamer; P25098; bead flow cytometry, FAM-aptamer displacement from GRK2; inhibition of aptamer binding, % at 10 µM; hit rate 0.59% among 330,000; AID 488847;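 active means inhibition of aptamer binding above 40%, roughly 3 SD of noise, on plates passing a quality check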;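 further: median bead fluorescence of bound FAM aptamer so fluorescent compounds give negative values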
# DNMT1 inh – DNMT1 (human) enzyme inhibition; P26358; DNMT1 molecular beacon, Hinp1I cleavage, fluorescence; inhibition (reported as % activation of signal), % at 10 µM; hit rate 0.83% among 360,000; AID 588458; in the data active means inhibition above about 50%
# SUMO1 PPI mod – SUMO1-SIM interaction modulation; SUMO1 binding to a labelled peptide, TR-FRET, 1 h; inhibition, % at 20 µM; hit rate 0.33% among 360,000; AID 602429; in the data active means inhibition above about 37%
# Target sequence (P63165 whole entry, looked up): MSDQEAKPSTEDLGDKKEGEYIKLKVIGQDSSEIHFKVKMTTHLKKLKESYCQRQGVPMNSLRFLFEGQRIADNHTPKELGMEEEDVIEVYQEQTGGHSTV
# Scp1 inh – blocks human Scp-1 phosphatase activity | Q9GZU7 | Recombinant Scp1, phosphopeptide, malachite green phosphate absorbance | hit rate 0.88% among 340,000 | inhibition, % at 20 µM | AID 493091;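 active means inhibition above about 50% at 20 µM, limit read from the data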
# Target sequence (Q9GZU7 76-261 limits assumed): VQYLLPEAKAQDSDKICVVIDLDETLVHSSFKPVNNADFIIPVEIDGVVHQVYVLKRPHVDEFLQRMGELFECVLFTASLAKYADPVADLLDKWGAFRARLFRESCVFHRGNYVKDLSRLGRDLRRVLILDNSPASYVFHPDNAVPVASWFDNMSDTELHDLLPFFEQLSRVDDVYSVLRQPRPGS
#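 Times: enzyme reaction 45 min at room temperature, colour 5 min, stabilisation 30 min. Material: SCP-1 catalytic fragment, aa 76-261. Medium: Acidic Tris acetate buffer with magnesium and detergent. Signal: colorimetric free-phosphate detection, absorbance 630 nm. Read-out basis: % inhibition of SCP-1 phosphate liberation. Reagent: Phosphorylated 17-residue peptide substrate.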
# STEP block – inhibitors of human striatal-enriched phosphatase STEP | recombinant STEP, OMFP fluorogenic substrate, fluorescence | inhibition, % at 20 µM | hit rate 0.25% among 360,000 | AID 588621;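 active means inhibition at 20 µM, scaled per plate between control wells, above about 37%, limit read from the data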
#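 Assay system: isolated STEP enzyme. Buffer or medium: pH 6.0 Bis-Tris with DTT and Tween 20. Also added: fluorogenic phosphatase substrate OMFP at 25 µM final. Dosing: 20 µM, 1% DMSO. Timing: 20 min reaction, room temperature, in the dark. Measured by: fluorescence intensity, excitation 480 nm, emission 540 nm. Evaluation: normalized % inhibition.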
# Scp1 confirm – Scp-1 (human) inhibition, single-dose confirmed; AID 540281; hit rate 61% among 2,500; recombinant SCP-1 catalytic domain, phosphate release, malachite green absorbance; inhibition, % at 20 µM; shares compounds with Scp1 inh
# Scp-1 MG ctr – interferes with malachite green readout, flagging false Scp-1 hits; shares compounds with Scp1 inh; Colorimetric interference counterscreen, malachite green absorbance 630 nm; apparent inhibition (interference), % at 20 µM; 2,500 tested, under 10 active; AID 540313;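 further: compounds added after enzyme reaction finished so only phosphate colour detection is probed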
# Scp1 DSF – binds human Scp-1, shifting its melting temperature. shares compounds with Scp1 inh. thermal shift relative to vanadate control, % at 40 µM. Recombinant SCP1, Sypro Orange thermal shift Tm. hit rate 25% among 1,500;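 active means substances whose mean melting-temperature shift, as a percentage of the reference inhibitor's shift, reaches about 5.3%, limit read from the data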
# Hits are given with their value; 0 = inactive; - = no result given.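 How the source made its calls, unless noted: active means inhibition of at least 30% at 20 µM; inactive means the rest.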
SMILES,LMPTP block,GRK2 aptamer HTS,DNMT1 inh,SUMO1 PPI mod,Scp1 inh,STEP block,Scp1 confirm,Scp-1 MG ctr,others
O=C(CCC(=O)Nc1ccc(Br)cc1)N/N=C/c1cc([N+](=O)[O-])ccc1O,0,0,0,0,74,0,0,0,
Cc1ccc(C(=O)NCCN2CCNC2=O)cc1,0,0,0,0,0,0,0,0,
O=C(CC[C@H]1O[C@@H](n2ccc(=O)[nH]c2=O)[C@H](O)[C@@H]1O)N[C@H](Cc1ccccc1)C(=O)NCC1CCCCC1,0,-,0,0,-,0,-,-,
Cc1cccc(-c2nc(S(=O)(=O)c3ccccc3)c(N3CCOCC3)o2)c1,0,0,0,0,54,0,0,0,
C[n+]1ccc(C(=O)Nc2ccccc2Cl)cc1,0,0,0,0,98.3,0,89.6,0,Scp1 DSF=0
O=C1OC(/C=C/c2ccccc2)=NC/1=C/C=C/c1ccccc1,0,0,0,0,70,0,0,0,
Cc1onc(-c2c(F)cccc2Cl)c1C(=O)NCCN1CCNC1=O,0,0,0,0,0,0,0,0,
COC1=CC(=O)OC(c2cccc([N+](=O)[O-])c2)C1 (stereo not drawn),0,-,-,0,-,-,-,-,
N#CC1=C(N)n2c(s/c(=C\c3ccco3)c2=O)=C(C#N)C1c1ccco1 (stereo not drawn),0,0,95.0,0,63.1,0,70.8,0,Scp1 DSF=17.6
CC1CCc2sc(C(=O)N/N=C/c3ccc([N+](=O)[O-])cc3)cc2C1 (stereo not drawn),0,0,0,0,72,0,69,0,Scp1 DSF=0
C[C@H]1CN([C@@H](C)CO)C(=O)CCCn2nncc2CO[C@H]1CN(C)C(=O)Nc1ccnc(N2CCOCC2)c1,0,-,0,0,-,0,-,-,
Cc1ccc(C(=O)NCCNS(=O)(=O)c2ccccc2[N+](=O)[O-])cc1,0,0,0,0,0,0,-,-,
O=C(NCc1ccccc1)c1cc(C2CCCN(C(=O)CCCc3ccccc3)C2)on1 (stereo not drawn),0,-,0,0,-,0,-,-,
CC(C)CCN1CC(C(=O)NCCC2=CCCCC2)CC1=O (stereo not drawn),0,0,0,0,0,0,0,0,
O=C(COc1ccc2oc(-c3ccco3)cc(=O)c2c1)N1CCCCC1,0,0,0,0,60,0,44,0,Scp1 DSF=0
CCN(CCNC(=O)C1CC(=O)N(CCc2ccccc2)C1)c1ccccc1 (stereo not drawn),0,0,0,0,0,0,0,0,
CCOc1ccccc1NC(=O)CSc1nncc2ccccc12,0,0,0,0,0,0,-,-,
COc1ccc(CC(=O)Nc2ncc([N+](=O)[O-])s2)cc1OC,0,0,0,0,71.0,0,66.4,0,Scp1 DSF=12.0
CCNC(=S)N1CCN(CC)CC1,0,0,0,0,0,0,-,-,
COc1cccc(C(C)(O)c2nc(-c3cc(F)cc(F)c3)cs2)c1 (stereo not drawn),0,-,0,0,-,0,-,-,
CCCCCCCCN1C(=O)[C@H](CC(=O)N2CCOCC2)C[C@@]2(C(=O)OC)CCCCC=C12,0,-,-,0,-,-,-,-,
CC1=NNC(=O)C1CCC(=O)N/N=C/c1c(Cl)cccc1Cl (stereo not drawn),0,0,0,0,0,0,0,0,
CCN(c1ccccc1)S(=O)(=O)c1cc(NC(=O)C2CC2)ccc1Cl,0,0,0,0,0,0,-,-,
CCC(C)c1ccccc1NC(=O)c1[nH]c(C)c(C(C)=O)c1C (stereo not drawn),0,0,0,0,53.9,0,0,0,
O=C(Cn1ccc2ccccc2c1=O)NCCC(=O)Nc1cccnc1,0,0,0,0,60,0,0,0,
SMILES,LMPTP block,GRK2 aptamer HTS,DNMT1 inh,SUMO1 PPI mod,Scp1 inh,STEP block,Scp1 confirm,Scp-1 MG ctr,others
CCOC(=O)CN(c1ccccc1C)S(=O)(=O)c1ccc(Cl)cc1,0,0,0,0,0,0,-,-,
O=C(Nc1nc2ccsc2c(=O)s1)c1ccc(F)cc1Cl,0,0,0,0,55,0,38,0,Scp1 DSF=0
C(=N\n1c2ccccc2c2ccccc21)/c1ccccc1,0,0,0,0,0,0,-,-,
Cc1ccc2cc(C)c3nnc(SCC(=O)NCc4ccco4)n3c2c1,0,0,0,0,78,0,57,0,Scp1 DSF=0
O=C(CNCc1ccc(F)cc1)Nc1cc(S(=O)(=O)N2CCOCC2)ccc1Cl,0,0,0,0,0,0,-,-,
O=C(NCCc1ccccc1)C1CC(=O)N(CCc2ccccc2)C1 (stereo not drawn),0,0,0,0,0,0,0,0,
O=C(Nc1ccccc1N1CCCC1)c1ccco1,0,0,0,0,0,0,-,-,
CCOCCCNC(=O)C1CC(=O)N(CCc2ccccc2)C1 (stereo not drawn),0,0,0,0,0,0,-,-,
COc1ccc(NC(=O)[C@H](C)NS(=O)(=O)c2ccc(NC(C)=O)cc2)cc1Cl,0,-,0,0,-,0,-,-,
Cc1ccccc1CC1(CO)CCCN(C(=O)CCCN2CCCCC2=O)C1 (stereo not drawn),0,0,0,0,0,0,-,-,
C[C@]12CC[C@H](O)C[C@@H]1CC[C@@H]1[C@@H]2CC[C@@]2(C)[C@H]1CCC(=O)[C@]21CCCO1,0,0,0,0,82.5,0,0,0,
O=C(Nc1ccc2nn(-c3ccccc3)nc2c1)c1ccc(Br)o1,0,0,76,0,93,0,90,0,Scp1 DSF=0
CCOc1ccccc1NC(=O)C(NCC1(N2CCCCC2)CCCCC1)c1ccccc1 (stereo not drawn),0,0,0,0,65.2,0,0,0,
O=C(NN=C1c2ccccc2-c2ccccc21)c1ccccn1,0,0,0,0,73,0,0,0,
Fc1ccc(CSc2nc3ncc(Br)cc3[nH]2)cc1,0,0,0,0,59,0,70,0,Scp1 DSF=0
O=C1c2ccccc2[C@@H]2C[C@@H](O)[C@H](Nc3ccccc3-c3ccccc3)CCN12,0,0,0,0,0,0,-,-,
COc1ccc(/C=C/C(=O)NCC(=O)N=Nc2c(O)[nH]c3ccc([N+](=O)[O-])cc23)cc1,0,0,0,0,68,0,0,0,

# Assay outcomes: PubChem, several laboratories
